System: HEK-293T
Assay: Multiplex assay against HEK293T;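 as to Population Tubulin-Different-Phenotype (%): share of the cells with healthy nuclei that show this phenotype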
Format: toxicity, cell-based
Conditions: human
Outline: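 Per cents of healthy-nucleus cells form the tubulin, mitochondrial-mass and membrane-permeability phenotype values. Live cells were stained at seeding with Hoechst33342, BioTracker Green Microtubule Cytoskeleton Dye, MitoTracker Red and Annexin V Alexa Fluor 680. After compound addition they were imaged on a CQ1 microscope at 37°C and 5% CO2, and CellPathfinder machine-learning gating split them into Hoechst high-intensity objects or normal cells, normal cells into healthy, pyknosed or fragmented nuclei, and pyknosed cells into mitotic or apoptotic.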

[1] = 12 h, 1 µM, compound concentration 1 uM, replicate 1
[2] = 12 h, 1 µM, compound concentration 1 uM, replicate 2
[3] = 12 h, 10 µM, compound concentration 10 uM, replicate 1
[4] = 12 h, 10 µM, compound concentration 10 uM, replicate 2
[5] = 24 h, 1 µM, compound concentration 1 uM, replicate 1
[6] = 24 h, 1 µM, compound concentration 1 uM, replicate 2
[7] = 24 h, 10 µM, compound concentration 10 uM, replicate 1
[8] = 24 h, 10 µM, compound concentration 10 uM, replicate 2
[9] = 48 h, 1 µM, compound concentration 1 uM, replicate 1
[10] = 48 h, 1 µM, compound concentration 1 uM, replicate 2
[11] = 48 h, 10 µM, compound concentration 10 uM, replicate 1
[12] = 48 h, 10 µM, compound concentration 10 uM, replicate 2

COc1ncc(-c2ccc3nccc(-c4ccnnc4)c3c2)cc1NS(=O)(=O)c1ccc(F)cc1F [OMIPALISIB]
Population Apoptotic (%) [1]: 60% | Population Fragmented Nuclei (%) [1]: 17% | Population Healthy Nuclei (%) [1]: 18% | Population Hoechst High Intensity Objects (%) [1]: 20% | Population Membrane Permeable-Phenotype (%) [1]: 2% | Population Mitochondria Different-Phenotype (%) [1]: 81% | Population Mitotic Cells (%) [1]: 39% | Population Normal (%) [1]: 80% | Population Pyknosed Nuclei (%) [1]: 64% | Population Tubulin-Different-Phenotype (%) [1]: 24% | Total Cell Count [1]: 255 | Population Apoptotic (%) [2]: 27% | Population Fragmented Nuclei (%) [2]: 8% | Population Healthy Nuclei (%) [2]: 14% | Population Hoechst High Intensity Objects (%) [2]: 6% | Population Membrane Permeable-Phenotype (%) [2]: 0% | Population Mitochondria Different-Phenotype (%) [2]: 37% | Population Mitotic Cells (%) [2]: 72% | Population Normal (%) [2]: 93% | Population Pyknosed Nuclei (%) [2]: 77% | Population Tubulin-Different-Phenotype (%) [2]: 16% | Total Cell Count [2]: 180 | Population Apoptotic (%) [3]: 62% | Population Fragmented Nuclei (%) [3]: 12% | Population Healthy Nuclei (%) [3]: 20% | Population Hoechst High Intensity Objects (%) [3]: 22% | Population Membrane Permeable-Phenotype (%) [3]: 0% | Population Mitochondria Different-Phenotype (%) [3]: 97% | Population Mitotic Cells (%) [3]: 37% | Population Normal (%) [3]: 77% | Population Pyknosed Nuclei (%) [3]: 67% | Population Tubulin-Different-Phenotype (%) [3]: 39% | Total Cell Count [3]: 238 | Population Apoptotic (%) [4]: 34% | Population Fragmented Nuclei (%) [4]: 4% | Population Healthy Nuclei (%) [4]: 12% | Population Hoechst High Intensity Objects (%) [4]: 6% | Population Membrane Permeable-Phenotype (%) [4]: 5% | Population Mitochondria Different-Phenotype (%) [4]: 42% | Population Mitotic Cells (%) [4]: 65% | Population Normal (%) [4]: 93% | Population Pyknosed Nuclei (%) [4]: 83% | Population Tubulin-Different-Phenotype (%) [4]: 26% | Total Cell Count [4]: 161 | Population Apoptotic (%) [5]: 47% | Population Fragmented Nuclei (%) [5]: 21% | Population Healthy Nuclei (%) [5]: 6% | Population Hoechst High Intensity Objects (%) [5]: 22% | Population Mitochondria Different-Phenotype (%) [5]: 71% | Population Mitotic Cells (%) [5]: 52% | Population Normal (%) [5]: 77% | Population Pyknosed Nuclei (%) [5]: 71% | Population Tubulin-Different-Phenotype (%) [5]: 50% | Total Cell Count [5]: 280 | Population Apoptotic (%) [6]: 29% | Population Fragmented Nuclei (%) [6]: 5% | Population Healthy Nuclei (%) [6]: 14% | Population Hoechst High Intensity Objects (%) [6]: 6% | Population Membrane Permeable-Phenotype (%) [6]: 0% | Population Mitochondria Different-Phenotype (%) [6]: 40% | Population Mitotic Cells (%) [6]: 70% | Population Normal (%) [6]: 93% | Population Pyknosed Nuclei (%) [6]: 79% | Population Tubulin-Different-Phenotype (%) [6]: 24% | Total Cell Count [6]: 178 | Population Apoptotic (%) [7]: 53% | Population Fragmented Nuclei (%) [7]: 14% | Population Healthy Nuclei (%) [7]: 20% | Population Hoechst High Intensity Objects (%) [7]: 24% | Population Membrane Permeable-Phenotype (%) [7]: 2% | Population Mitochondria Different-Phenotype (%) [7]: 91% | Population Mitotic Cells (%) [7]: 46% | Population Normal (%) [7]: 75% | Population Pyknosed Nuclei (%) [7]: 64% | Population Tubulin-Different-Phenotype (%) [7]: 52% | Total Cell Count [7]: 228 | Population Apoptotic (%) [8]: 37% | Population Fragmented Nuclei (%) [8]: 5% | Population Healthy Nuclei (%) [8]: 19% | Population Hoechst High Intensity Objects (%) [8]: 11% | Population Membrane Permeable-Phenotype (%) [8]: 3% | Population Mitochondria Different-Phenotype (%) [8]: 57% | Population Mitotic Cells (%) [8]: 63% | Population Normal (%) [8]: 88% | Population Pyknosed Nuclei (%) [8]: 75% | Population Tubulin-Different-Phenotype (%) [8]: 46% | Total Cell Count [8]: 150 | Population Fragmented Nuclei (%) [9]: 30% | Population Healthy Nuclei (%) [9]: 5% | Population Hoechst High Intensity Objects (%) [9]: 22% | Population Membrane Permeable-Phenotype (%) [9]: 0% | Population Mitochondria Different-Phenotype (%) [9]: 75% | Population Normal (%) [9]: 77% | Population Pyknosed Nuclei (%) [9]: 64% | Population Tubulin-Different-Phenotype (%) [9]: 41% | Total Cell Count [9]: 286 | Population Apoptotic (%) [10]: 44% | Population Fragmented Nuclei (%) [10]: 7% | Population Healthy Nuclei (%) [10]: 36% | Population Hoechst High Intensity Objects (%) [10]: 7% | Population Membrane Permeable-Phenotype (%) [10]: 1% | Population Mitochondria Different-Phenotype (%) [10]: 40% | Population Mitotic Cells (%) [10]: 55% | Population Normal (%) [10]: 92% | Population Pyknosed Nuclei (%) [10]: 55% | Population Tubulin-Different-Phenotype (%) [10]: 35% | Total Cell Count [10]: 181 | Population Apoptotic (%) [11]: 40% | Population Fragmented Nuclei (%) [11]: 20% | Population Healthy Nuclei (%) [11]: 24% | Population Hoechst High Intensity Objects (%) [11]: 21% | Population Membrane Permeable-Phenotype (%) [11]: 5% | Population Mitochondria Different-Phenotype (%) [11]: 76% | Population Mitotic Cells (%) [11]: 59% | Population Normal (%) [11]: 78% | Population Pyknosed Nuclei (%) [11]: 55% | Population Tubulin-Different-Phenotype (%) [11]: 57% | Total Cell Count [11]: 202 | Population Apoptotic (%) [12]: 38% | Population Fragmented Nuclei (%) [12]: 8% | Population Healthy Nuclei (%) [12]: 38% | Population Hoechst High Intensity Objects (%) [12]: 7% | Population Membrane Permeable-Phenotype (%) [12]: 0% | Population Mitochondria Different-Phenotype (%) [12]: 49% | Population Mitotic Cells (%) [12]: 61% | Population Normal (%) [12]: 92% | Population Pyknosed Nuclei (%) [12]: 54% | Population Tubulin-Different-Phenotype (%) [12]: 54% | Total Cell Count [12]: 163

Reference: ChEMBL document CHEMBL4689842, “EUbOPEN Chemogenomics Library wave 1” (2021)
